Data reported in ChEMBL document CHEMBL3102817, “Mycoleptones A-C and polyketides from the endophyte Mycoleptodiscus indicus” (J Nat Prod, 2014).

Experiments:
[1] = test system: PC-3; experiment: Cytotoxicity against human PC3 cells by colorimetric method; assay type: functional, cell-based
[2] = test system: MDA-MB-435; experiment: Cytotoxicity against human MDA-MB-435 cells by colorimetric method; assay type: functional, cell-based
[3] = test system: SF-295; experiment: Cytotoxicity against human SF295 cells by colorimetric method; assay type: functional, cell-based
[4] = Cytotoxicity against human lymphocytes by colorimetric method; assay type: cell-based; settings: Lymphocyte
[5] = test system: Leishmania donovani; experiment: Antileishmanial activity against Leishmania donovani by AlamarBlue assay; assay type: functional, organism-based
Summary of the method: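 Microplate Alamar Blue (MABA) growth-inhibition assay on *L. donovani*, with amphotericin B and pentamidine as reference drugs.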

[6] = test system: HL-60; experiment: Cytotoxicity against human HL60 cells by colorimetric method; assay type: functional, cell-based
[7] = Cytotoxicity against human HCT8 cells by colorimetric method; assay type: functional, cell-based; settings: HCT-8
[8] = test system: Leishmania major; experiment: Antileishmanial activity against Leishmania major by AlamarBlue assay; assay type: functional; settings: read-out: LD50 (the source's name)

| Structure (SMILES) | IC50 [1] [µM] | IC50 [2] [µM] | IC50 [3] [µM] | IC50 [4] [µM] | IC50 [5] [µM] | IC50 [6] [µM] | IC50 [7] [µM] | LC50 [8] [µM] |
| --- | --- | --- | --- | --- | --- | --- | --- | --- |
| COc1cccc2c1C(=O)c1c(O)c3c(c(O)c1C2=O)C[C@@](O)(C(=O)CO)C[C@@H]3O[C@H]1C[C@H](N)[C@H](O)[C@H](C)O1 [DOXORUBICIN] | 0.41 | 1.51 | 0.7 | 0.7 | – | – | – | – |
| C[C@@H]1[C@H](O)[C@@H](C)/C=C/C=C/C=C/C=C/C=C/C=C/C=C/[C@H](O[C@@H]2O[C@H](C)[C@@H](O)[C@H](N)[C@@H]2O)C[C@@H]2O[C@](O)(C[C@@H](O)C[C@@H](O)[C@H](O)CC[C@@H](O)C[C@@H](O)CC(=O)O[C@H]1C)C[C@H](O)[C@H]2C(=O)O [AMPHOTERICIN B] | – | – | – | – | 0.14 | – | – | – |
| CC(=O)O[C@H]1C2=COC(C)=CC2=C(C=O)C(=O)[C@]1(C)OC(C)=O | – | 26.9 | 26.3 | > 78 | 59.3 | 22.1 | 13.9 | 19.8 |
| CC1=CC2=C(Cc3c(O)c(C)c4c(c3O)C(=O)OC(C)C4)C(=O)[C@](C)(O)[C@@H](O)C2=CO1 (stereo partly drawn) | 7.1 | > 58 | > 58 | > 58 | – | > 58 | > 58 | 21.7 |
| COc1cc2oc(C)cc(=O)c2c(O)c1C | > 113 | > 113 | > 113 | > 113 | > 181 | > 113 | > 113 | 39.9 |
| COc1cc2oc(C)cc(=O)c2c(O)c1OC [STELLATIN] | 20.5 | > 105 | > 105 | > 105 | > 169 | > 105 | > 105 | 34.5 |
| CC1=CC2=C(C=O)C(=O)[C@](C)(O)[C@@H](O)C2=CO1 | – | 34.3 | 28 | > 113 | 80.5 | 38.8 | 12.9 | 20.5 |
| CC1=CC2=C(CC3=C4C=C(C)OC=C4[C@H](O)[C@@](C)(O)C3=O)C(=O)[C@](C)(O)[C@@H](O)C2=CO1 | 10 | > 58 | > 58 | > 58 | > 93.4 | > 58 | > 58 | 28.5 |
| COc1cc2oc(CO)cc(=O)c2c(O)c1C | > 105 | > 105 | > 105 | > 105 | – | > 105 | > 105 | – |
| CC(=O)O[C@H]1C2=COC(C)=CC2=C(CC2=C3C=C(C)OC=C3[C@H](OC(C)=O)[C@@](C)(OC(C)=O)C2=O)C(=O)[C@]1(C)OC(C)=O | 33.3 | > 42 | > 42 | > 42 | – | > 42 | > 42 | – |
| CN[C@@H]1[C@@H](O)[C@@H](O[C@@H]2[C@@H](O)[C@H](O[C@H]3O[C@H]([C@@H](C)O)[C@@H](O)[C@H](O)[C@H]3N)[C@@H](N)C[C@H]2N)OC[C@]1(C)O [GENETICIN] | – | – | – | – | – | – | – | 3.43 |
